Measured values as given in publication PMC8436581 (Molecular Diversity, 2021).
Entries after “also recorded” stand apart in the source; their conditions may differ. Where two headings read alike, the source gives them in different places.

Tests used:
α-glycosidase [1] = assay: In vitro α-glycosidase inhibition assay; format: biochemical; settings: ratio of IC50 values against acarbose
α-glycosidase [2] = assay: Enzyme kinetic study; format: biochemical; settings: Lineweaver–Burk plot
Method in brief: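 Double-reciprocal analysis: reciprocal rate (1/V) plotted against reciprocal substrate concentration (1/[S]) at several inhibitor concentrations to assign the inhibition mode; Ki obtained from a secondary plot of inhibitor concentration [I] versus 1/Vi'max.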

α-glycosidase [3] = settings: cited from earlier work

Structure (SMILES) | improvement in potency compared to acarbose (α-glycosidase [1]) | type of inhibition (α-glycosidase [2]) | further results
O=C(Cn1cc(COc2ccc(-c3nc4ccccc4[nH]3)cc2)nn1)Nc1cnc(-c2ccccc2)s1 [9a, 2-{4-[4-(1H-1,3-benzodiazol-2-yl)phenoxymethyl]-1H-1,2,3-triazol-1-yl}-N-(2-phenyl-1,3-thiazol-5-yl)acetamide] | around 39 fold | – | –
Cc1ccc(-c2ncc(NC(=O)Cn3cc(COc4ccc(-c5nc6ccc(C)cc6[nH]5)cc4)nn3)s2)cc1 [9m, 2-{4-[4-(6-Methyl-1H-1,3-benzodiazol-2-yl)phenoxymethyl]-1H-1,2,3-triazol-1-yl}-N-[2-(4-methylphenyl)-1,3-thiazol-5-yl]acetamide] | – | uncompetitive inhibitors; also recorded: uncompetitive type of inhibition | –
COc1cc(-c2nc3ccccc3[nH]2)ccc1OCc1cn(CC(=O)Nc2cnc(-c3ccc(C)cc3)s2)nn1 [9i, 2-{4-[4-(1H-1,3-benzodiazol-2-yl)-2-methoxyphenoxymethyl]-1H-1,2,3-triazol-1-yl}-N-[2-(4-methylphenyl)-1,3-thiazol-5-yl]acetamide] | 15 fold | – | –
COc1cc(-c2nc3ccccc3[nH]2)ccc1OCc1cn(CC(=O)Nc2cnc(-c3ccccc3)s2)nn1 [9g, 2-{4-[4-(1H-1,3-benzodiazol-2-yl)-2-methoxyphenoxymethyl]-1H-1,2,3-triazol-1-yl}-N-(2-phenyl-1,3-thiazol-5-yl)acetamide] | – | uncompetitive inhibitors; also recorded: uncompetitive type of inhibition | –
C[C@H]1O[C@H](O[C@H]2[C@H](O)[C@@H](O)[C@@H](O[C@H]3[C@H](O)[C@@H](O)C(O)O[C@@H]3CO)O[C@@H]2CO)[C@H](O)[C@@H](O)[C@@H]1N[C@H]1C=C(CO)[C@@H](O)[C@H](O)[C@H]1O (stereo partly shown) [Acarbose] | – | – | IC50 (α-glycosidase [3]; arylthiazole-pyridine derivatives): 856.5 ± 5.6 µM; IC50 (α-glycosidase [3]; benzimidazole bearing bis-Schiff bases): 38.5 µM; IC50 (α-glycosidase [3]; benzimidazole-1,2,3-triazole hybrids): 750 ± 12.5 µM; IC50 (α-glycosidase [3]; benzimidazole-based oxadiazole derivatives): 38.5 ± 0.8 µM; IC50 (α-glycosidase [3]; thiourea derivatives bearing benzimidazole): 774 µM
O=C(Cn1cc(COc2ccc(-c3nc4ccccc4[nH]3)cc2)nn1)Nc1cnc(-c2ccc(Br)cc2)s1 [9c, 2-{4-[4-(1H-1,3-benzodiazol-2-yl)phenoxymethyl]-1H-1,2,3-triazol-1-yl}-N-[2-(4-bromophenyl)-1,3-thiazol-5-yl]acetamide] | – | uncompetitive inhibitors; also recorded: uncompetitive type of inhibition | –
